In ChEMBL document CHEMBL3091306, “Synthesis, docking and pharmacological evaluation of novel homo- and hetero-bis 3-piperazinylpropylindole derivatives at SERT and 5-HT1A receptor” (Bioorg Med Chem, 2013):

What was measured:
[1] = molecular target: Sodium-dependent serotonin transporter (Rattus norvegicus, UniProt P31652); test: Displacement of [3H]paroxetine from SERT in rat cortical membranes after 6 mins by liquid scintillation counting; assay type: cell membranes
Outline: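 Rat cortical membranes (0.35 mg original wet weight) incubated with 0.2 nM [3H]paroxetine and test compound at 10^-11–10^-4 M in 50 mM Tris–HCl pH 7.7 with 150 mM NaCl, 5 mM KCl, 1.0 ml, 6 min at 25 °C; stopped by rapid filtration through polyethyleneimine-soaked GF/B filters, ice-cold buffer washes.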

[2] = molecular target: T1, 5-hydroxytryptamine receptor 1A (Homo sapiens, UniProt P08908); test: Displacement of [3H]8-OH-DPAT from human 5-HT1A receptor expressed in HEK293 cells; assay type: cell-based
T1 sequence (P08908 whole entry): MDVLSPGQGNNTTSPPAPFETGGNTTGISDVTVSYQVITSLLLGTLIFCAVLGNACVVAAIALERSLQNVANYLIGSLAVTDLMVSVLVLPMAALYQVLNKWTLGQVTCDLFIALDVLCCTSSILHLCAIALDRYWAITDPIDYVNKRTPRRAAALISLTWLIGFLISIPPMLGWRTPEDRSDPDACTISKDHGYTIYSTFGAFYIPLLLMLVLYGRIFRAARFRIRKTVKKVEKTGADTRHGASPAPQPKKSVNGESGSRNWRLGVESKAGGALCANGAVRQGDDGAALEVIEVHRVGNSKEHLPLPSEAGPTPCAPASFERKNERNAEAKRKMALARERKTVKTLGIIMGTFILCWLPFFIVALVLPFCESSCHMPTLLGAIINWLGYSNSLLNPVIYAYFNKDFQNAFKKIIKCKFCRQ

Chain of Sodium-dependent serotonin transporter (P31652 whole entry): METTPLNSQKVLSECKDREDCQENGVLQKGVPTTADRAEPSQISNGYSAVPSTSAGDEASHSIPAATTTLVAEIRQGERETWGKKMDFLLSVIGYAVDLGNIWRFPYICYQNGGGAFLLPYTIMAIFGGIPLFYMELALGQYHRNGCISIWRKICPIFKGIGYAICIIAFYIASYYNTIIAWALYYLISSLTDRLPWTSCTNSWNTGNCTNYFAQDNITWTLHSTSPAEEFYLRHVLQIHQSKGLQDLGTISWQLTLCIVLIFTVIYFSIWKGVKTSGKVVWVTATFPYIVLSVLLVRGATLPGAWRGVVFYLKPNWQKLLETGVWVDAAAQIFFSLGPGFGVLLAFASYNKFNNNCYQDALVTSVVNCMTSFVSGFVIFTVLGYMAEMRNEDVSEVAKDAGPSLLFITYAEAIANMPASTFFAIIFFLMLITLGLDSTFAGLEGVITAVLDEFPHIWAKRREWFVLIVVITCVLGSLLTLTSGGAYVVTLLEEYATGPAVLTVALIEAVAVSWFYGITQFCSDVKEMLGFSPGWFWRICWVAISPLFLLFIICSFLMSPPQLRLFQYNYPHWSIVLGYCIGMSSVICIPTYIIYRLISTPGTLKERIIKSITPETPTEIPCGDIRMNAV

| IC50 [1] [nM] | IC50 [2] [nM] | Structure (SMILES) |
| --- | --- | --- |
| 26 | 16 | Fc1ccc2[nH]cc(CCCN3CCN(CCCc4c[nH]c5ccccc45)CC3)c2c1 |
| 14 | 7200 | COc1ccc2[nH]cc(CCCN3CCN(CCCc4c[nH]c5ccc(F)cc45)CC3)c2c1 |
| 43 | 4500 | COc1ccc2[nH]cc(CCCN3CCN(CCCc4c[nH]c5ccccc45)CC3)c2c1 |
| 61 | 4900 | Fc1ccc2[nH]cc(CCCN3CCN(CCCc4c[nH]c5ccc(Br)cc45)CC3)c2c1 |
| 39 | 128 | COc1ccc2[nH]cc(CCCN3CCN(CCCc4c[nH]c5ccc(Br)cc45)CC3)c2c1 |
| 37 | 2700 | c1ccc2c(CCCN3CCN(CCCc4c[nH]c5ccccc45)CC3)c[nH]c2c1 |
| 13 | 5700 | Fc1ccc2[nH]cc(CCCN3CCN(CCCc4c[nH]c5ccc(F)cc45)CC3)c2c1 |
| 98 | 599 | COc1ccc2[nH]cc(CCCN3CCN(CCCc4c[nH]c5ccc(OC)cc45)CC3)c2c1 |
| 87 | 1200 | Brc1ccc2[nH]cc(CCCN3CCN(CCCc4c[nH]c5ccc(Br)cc45)CC3)c2c1 |
| 137 | 15 | Brc1ccc2[nH]cc(CCCN3CCN(CCCc4c[nH]c5ccccc45)CC3)c2c1 |
